Results as given in ChEMBL document CHEMBL1121809, “Cyclic guanidines. 14. Imidazo[1,2-a]thienopyrimidin-2-one derivatives as blood platelet aggregation inhibitors” (J Med Chem, 1981).

Legend:
Rattus norvegicus [1] = species on record: Rattus norvegicus; experiment: In vitro inhibition of ADP-induced blood platelet aggregation; format: functional
Method in brief: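 Rat carotid citrated blood was spun at 230g for 7 min to give PRP, adjusted with PPP to about 5 × 10⁵ platelets/μL. Compound in saline or MeOH was added before 10 μM ADP in Tris-HCl/NaCl pH 7.4 with CaCl₂. Aggregation was read at 30 °C, 1100 rpm, as maximal ΔA. EC50 is the concentration giving 50% inhibition.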

Rattus norvegicus [2] = species on record: Rattus norvegicus; experiment: In vitro inhibition of collagen-induced blood platelet aggregation; format: functional
Method in brief: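 Rat PRP (about 5 × 10⁵ platelets/μL) was preincubated with compound added in saline or MeOH. Aggregation was started with bovine tendon collagen suspension in Tris buffer (absorbance 0.270 at 420 nm; lag 2–3 min). Read at 30 °C, 1100 rpm, as initial maximal rate ΔA/min. EC50 is the concentration giving 50% inhibition.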

Rattus norvegicus [3] = experiment: Ex vivo inhibition of collagen-induced blood platelet aggregation in rat was measured 2 hr after administration of vehical alone; format: functional
Method in brief: (§1)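 Overnight-fasted rats were dosed orally at (50 mg/10 mL)/kg in 0.5% Tween 80; controls got vehicle at 10 mL/kg. PRP was made from carotid citrated blood 2 h later under pentobarbital. Collagen suspension (absorbance 0.270 at 420 nm) drove aggregation at 30 °C, 1100 rpm. Read-out was the initial maximal rate of absorbance fall (ΔA/min). Inhibition percent is versus controls; 5–7 rats, mean ± SD.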

Rattus norvegicus [4] = experiment: (§2) Ex vivo inhibition of collagen-induced blood platelet aggregation in rat was measured 2 hr after oral administration of 50 mg/kg; format: functional; parameters: scale not given here; method in brief: as §1
Rattus norvegicus [5] = experiment: as §2; format: functional; method in brief: as §1
Rattus norvegicus [6] = species on record: Rattus norvegicus; experiment: Inhibition of ADP-induced blood platelet aggregation in rat after 24 hr; format: functional
Method in brief: (§3)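 This is an ex vivo time course after a single oral 50 mg/kg dose in 0.5% Tween 80 to fasted rats, with PRP made at 3, 6 or 24 h; controls got vehicle 3 h before blood collection. ADP (10 μM) aggregation was read as extent ΔA at 30 °C. Percent inhibition is versus controls; 5–7 animals, mean ± SD.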

Rattus norvegicus [7] = species on record: Rattus norvegicus; experiment: Inhibition of ADP-induced blood platelet aggregation in rat after 3 hr; format: functional; method in brief: as §3
Rattus norvegicus [8] = species on record: Rattus norvegicus; experiment: Inhibition of ADP-induced blood platelet aggregation in rat after 6 hr; format: functional; method in brief: as §3
Rattus norvegicus [9] = species on record: Rattus norvegicus; experiment: Inhibition of collagen-induced blood platelet aggregation in rat after 24 hr; format: functional
Method in brief: (§4)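 Fasted rats received one oral 50 mg/kg dose in 0.5% Tween 80, and PRP was prepared 3, 6 or 24 h later; vehicle controls were bled at 3 h. Collagen-induced aggregation was read as initial maximal rate ΔA/min at 30 °C. Percent inhibition is versus controls; 5–7 animals, mean ± SD.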

Rattus norvegicus [10] = species on record: Rattus norvegicus; experiment: Inhibition of collagen-induced blood platelet aggregation in rat after 3 hrs; format: functional; method in brief: as §4
Rattus norvegicus [11] = species on record: Rattus norvegicus; experiment: Inhibition of collagen-induced blood platelet aggregation in rat after 6 hrs; format: functional; method in brief: as §4
Rattus norvegicus [12] = experiment: Effect on systolic blood pressure in rat after an oral dose at 50 mg/kg (1h after dose); format: functional, Artery
Method in brief: (§5)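 Male Wistar-Imamichi rats, 250 g, were given the compound orally at (50 mg/7.5 mL)/kg as a suspension in 0.5% CMC or 0.5% Tween 80. Systolic pressure and heart rate were taken by tail-cuff after prewarming at 55–60 °C for 3 min, before dosing and at set times after. Five rats per group, mean ± SD. Pressure is reported as decrease and heart rate as percent change.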

Rattus norvegicus [13] = experiment: Effect on systolic blood pressure in rat after an oral dose at 50 mg/kg (3h after dose); format: functional, Artery; method in brief: as §5
Rattus norvegicus [14] = experiment: Effect on systolic blood pressure in rat after an oral dose at 50 mg/kg (5h after dose); format: functional, Artery; method in brief: as §5
Rattus norvegicus [15] = experiment: Effect on systolic blood pressure in rat after an oral dose at 50 mg/kg; format: functional, Artery; method in brief: as §5
Rattus norvegicus [16] = experiment: Effect on heart rate in rat after an oral dose at 50 mg/kg (3h after dose); format: functional; method in brief: as §5
Rattus norvegicus [17] = experiment: Effect on heart rate in rat after an oral dose at 50 mg/kg (4h after dose); format: functional; method in brief: as §5
Rattus norvegicus [18] = experiment: Effect of compound on heart rate in rat after an oral dose at 50 mg/kg; format: functional; method in brief: as §5
Rattus norvegicus [19] = experiment: Effect on heart rate in rat after an oral dose at 50 mg/kg (1h after dose); format: functional; method in brief: as §5

SMILES	EC50 (Rattus norvegicus [1]) [µM]	EC50 (Rattus norvegicus [2]) [µM]	Delta A/min (Rattus norvegicus [3])	Delta A/min (Rattus norvegicus [4])	Delta A/min (Rattus norvegicus [5])	other results
Cl.O=C1CN2Cc3c(sc4c3CCOC4)N=C2N1	1.3	0.2	0.171	113000		
Cc1cc2c(s1)NC1=NC(=O)CN1C2.Cl	125	35			0.162 ΔA/min	
Cl.O=C1CN2Cc3c(sc4c3CCCCC4)N=C2N1	18	0.17			0.202 ΔA/min	
CCC1C(=O)NC2=Nc3sc4c(c3CN21)CCCC4 (stereo not given)	> 250	60				
O=C1CN2Cc3cscc3N=C2N1	> 250	90				
Cc1sc2c(c1Cl)CN1CC(=O)NC1=N2.Cl	36	17			0.28 ΔA/min	
Cc1sc2c(c1C)CN1C(=N2)NC(=O)C1C.Cl (stereo not given)	20	0.13	0.183	0.076 ΔA/min		
Cl.Cl.O=C1CN2Cc3c(sc4c3CCN(Cc3ccccc3)C4)N=C2N1	13.5	29	0.186	121000		
CN1C(=O)CN2Cc3c(sc4c3CCCC4)N=C21	> 250	> 250				
Cl.O=C1CN2Cc3c(sc4c3CCC4)N=C2N1	40	0.25			0.072 ΔA/min	
Cc1sc2c(c1Cl)CN1C(=N2)NC(=O)C1C (stereo not given)	150	0.9				
Cl.O=C1CN2Cc3c(sc4c3SCCC4)NC2=N1	1.2	0.16	0.171	0.125 ΔA/min		
Cl.O=C1CN2Cc3c(sc4ccccc34)N=C2N1	5.3	0.15	0.183	0.092 ΔA/min		
Cl.O=C1CN2Cc3c(-c4ccccc4)csc3NC2=N1	120	20			0.198 ΔA/min	
Cl.O=C1CN2Cc3c(sc4c3CCC(OCc3ccccc3)C4)N=C2N1 (stereo not given)	4.2	2.2	0.117	42000		
Cc1c(Cl)sc2c1CN1CC(=O)NC1=N2.Cl	4.2	1.9			0.222 ΔA/min	Delta A/min (Rattus norvegicus [6]): 0.122; Delta A/min (Rattus norvegicus [7]): 0.106; Delta A/min (Rattus norvegicus [8]): 0.121; Delta A/min (Rattus norvegicus [9]): 0.166; Delta A/min (Rattus norvegicus [10]): 0.077; Delta A/min (Rattus norvegicus [11]): 0.166
CC1CCCc2c1sc1c2CN2C(=NC(=O)C2C)N1.Cl (stereo not given)	3	0.03	0.183	0.047 ΔA/min		
CC1CCc2c(sc3c2CN2CC(=O)NC2=N3)C1.Cl (stereo not given)	2	0.62	0.178	0		
Cl.O=C1CN2Cc3c(sc4c3CCc3ccccc3-4)N=C2N1	19	0.9	0.207	0.191 ΔA/min		
Cc1cc2c(s1)CN1CC(=O)NC1=N2.Cl	250	12	0.228	0.217 ΔA/min		

SMILES	EC50 (Rattus norvegicus [1]) [µM]	EC50 (Rattus norvegicus [2]) [µM]	Delta A/min (Rattus norvegicus [3])	Delta A/min (Rattus norvegicus [4])	Delta A/min (Rattus norvegicus [5])	other results
Cc1sc2c(c1C)CN1CC(=O)NC1=N2.Cl	5	1			0.073 ΔA/min	Delta A/min (Rattus norvegicus [6]): 0.168; Delta A/min (Rattus norvegicus [7]): 0.173; Delta A/min (Rattus norvegicus [8]): 0.168; Delta A/min (Rattus norvegicus [9]): 0.164; Delta A/min (Rattus norvegicus [10]): 0.094; Delta A/min (Rattus norvegicus [11]): 0.153
CC1CCCc2c1sc1c2CN2CC(=O)N=C2N1.Cl (stereo not given)	0.53	0.18			0	Delta A/min (Rattus norvegicus [6]): 0.118; Delta A/min (Rattus norvegicus [7]): 0.053; Delta A/min (Rattus norvegicus [8]): 0.079; Delta A/min (Rattus norvegicus [9]): 0.116; Delta A/min (Rattus norvegicus [10]): 0; Delta A/min (Rattus norvegicus [11]): 0.036
Cl.O=C1CN2Cc3c(sc4c3CCC(O)C4)N=C2N1 (stereo not given)	2	0.1	0.117	2000		
CN(C(=O)CCCOc1ccc2[nH]c(=O)ccc2c1)C1CCCCC1 [CILOSTAMIDE]	12	1.2				Decrease in blood pressure (Rattus norvegicus [12]): 1; Decrease in blood pressure (Rattus norvegicus [13]): -1; Decrease in blood pressure (Rattus norvegicus [14]): -1; Initial blood pressure (Rattus norvegicus [15]): 125 mmHg; Change in heart rate (Rattus norvegicus [16]): 20%; Change in heart rate (Rattus norvegicus [17]): 21%; Change in heart rate (Rattus norvegicus [18]): 26%; Change in heart rate (Rattus norvegicus [19]): 22%
Cl.O=C1CN2Cc3c(sc4c3CCSC4)N=C2N1	2	0.54	0.178	0		
CCCCCc1sc2c(c1C)CN1CC(=O)NC1=N2.Cl	2	0.19			0.002 ΔA/min	
Cc1csc2c1CN1CC(=O)NC1=N2.Cl	19	15			0.188 ΔA/min	
CCCc1c(CC)sc2c1CN1CC(=O)NC1=N2.Cl	3	2.2			0.008 ΔA/min	
O=C1CN2Cc3c(sc4c3COc3ccccc3-4)N=C2N1	34	1.6				
CCOC(=O)N1CCc2c(sc3c2CN2CC(=O)NC2=N3)C1.Cl	1.2	0.12	0.171	115000		Delta A/min (Rattus norvegicus [9]): 30000; Delta A/min (Rattus norvegicus [10]): 120000; Delta A/min (Rattus norvegicus [11]): 0.072
Cc1scc2c1CN1CC(=O)NC1=N2.Cl	17	3.5	0.29	0.198 ΔA/min		
O=C1CN2Cc3c(sc4c3CCCC4Cc3ccccc3)N=C2N1 (stereo not given)	160	4				
CC(C)(C)C1CCc2c(sc3c2CN2CC(=O)NC2=N3)C1.Cl (stereo not given)	27	0.25	0.117	4000		
CC1CCc2c(sc3c2CN2C(=N3)NC(=O)C2C)C1.Cl (stereo not given)	32	0.2	0.207	152000		
O=C1CN2Cc3ccsc3N=C2N1	> 250	> 250				
Cl.O=C1CN2Cc3sccc3N=C2N1	> 250	10	0.308	0.256 ΔA/min		
CCCCC1C(=O)NC2=Nc3sc4c(c3CN21)CCCC4 (stereo not given)	> 250	> 250				
CCCc1sc2c(c1C)CN1CC(=O)NC1=N2.Cl	0.58	0.08			0.09 ΔA/min	Delta A/min (Rattus norvegicus [7]): 0.128; Delta A/min (Rattus norvegicus [8]): 0.154; Delta A/min (Rattus norvegicus [9]): 0.242; Delta A/min (Rattus norvegicus [10]): 0.09; Delta A/min (Rattus norvegicus [11]): 0.213
Cl.O=C1CN2C=c3c4c(sc3=NC2=N1)CCCC4	250	84	0.183	0.047 ΔA/min		Delta A/min (Rattus norvegicus [9]): 0.185; Delta A/min (Rattus norvegicus [10]): 0.068; Delta A/min (Rattus norvegicus [11]): 0.195
Cc1cc2c(s1)N=C1NC(=O)C(C)N1C2 (stereo not given)	230	10				
